High-throughput results deposited in PubChem BioAssay by several laboratories.
ADAM10 inh – inhibitors of human ADAM10. AID 720582. recombinant ADAM10, EDANS/DABCYL FRET peptide cleavage, 3 h. inhibition, % at 7 µM. 370,000 tested, 0.62% active. O14672;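 active = inhibition above a per-campaign cutoff equal to the mean of compounds falling between control-based bounds plus 3 SD, cut at about 20% in these data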;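 note: 0% = DMSO wells while the 100% control is not disclosed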
Target sequence (O14672 214-748 limits assumed): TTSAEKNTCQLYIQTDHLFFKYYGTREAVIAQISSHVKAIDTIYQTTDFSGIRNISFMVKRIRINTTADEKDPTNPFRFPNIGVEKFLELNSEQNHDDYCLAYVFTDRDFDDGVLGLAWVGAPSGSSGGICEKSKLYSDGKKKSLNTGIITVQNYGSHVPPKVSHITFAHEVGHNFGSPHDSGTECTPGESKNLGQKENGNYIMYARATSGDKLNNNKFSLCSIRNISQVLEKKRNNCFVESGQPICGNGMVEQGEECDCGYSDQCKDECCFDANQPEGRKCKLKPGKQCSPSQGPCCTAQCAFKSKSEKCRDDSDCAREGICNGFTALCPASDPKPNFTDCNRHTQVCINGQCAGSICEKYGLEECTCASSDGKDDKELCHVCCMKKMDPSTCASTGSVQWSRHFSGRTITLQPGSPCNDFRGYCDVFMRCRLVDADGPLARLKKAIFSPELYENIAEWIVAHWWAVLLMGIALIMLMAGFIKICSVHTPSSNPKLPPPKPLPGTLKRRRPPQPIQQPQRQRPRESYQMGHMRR
V-ATPase pH – yeast V-ATPase proton transport regulation by pHLuorin; S. cerevisiae, pHLuorin cytosolic pH fluorescence; response, % at 10 µM; 350,000 tested, 0.37% active; AID 504577; in the data active = response mostly above about 7.3%, no sharp cut-off; inactive = mostly below about 5.4%; note: actives read high
aDG glyco up – alpha-DG glycosylation activation | 360,000 tested, 0.22% active | AID 624168 | Pro5-aDG cells, alpha-DG glycosylation AlphaScreen (IIH6); 0% Pro5, 100% B10-LARGE cell signal | activation, % at 10 µM;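 active = activation of at least 8% versus controls, or a plate z-score of at least 8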;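 note: Pro5 are CHO cells carrying HIG-tagged alpha-DG that lacks glycosylation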
Hep lipid drop – hepatic lipid droplet formation modulation. AML12 mouse hepatocytes, oleate lipid droplets, BODIPY imaging. inhibition, % at 6.5 µM. 240,000 tested, 0.4% active;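 active = lipid droplet intensity inhibited by at least 50%, with more than 500 cells counted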
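Assay system: AML12 mouse liver cells | Compound: 6.5 µM single-point dosing | Schedule: Overnight exposure | Technique: Fluorescence imaging, 20x objective, two fields per well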
MPTP block – permeability transition pore inhibition | 360,000 tested, 1.4% active | inhibition, % at 10 µM | isolated mouse mitochondria, Ca2+ swelling absorbance, 30 min;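 active = inhibition of 50% or more, scaled per plate between neutral and stimulator controls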;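 note: 0% = DMSO wells given calcium and 100% = 1 mM EGTA wells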
ADAM17 inh – inhibits human ADAM17. P78536. recombinant ADAM17, EDANS/DABCYL FRET peptide cleavage. inhibition, % at 6.95 µM. 370,000 tested, 0.83% active;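 active = inhibition above the mean of compounds lying between control limits plus 3 SD, set per campaign, cut at about 8.5% in these data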;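 note: 0% = DMSO-only wells as the low control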
ADAM10 confirm – confirmation of inhibitors of human ADAM10; shares compounds with ADAM10 inh; ADAM10 QFRET peptide cleavage, EDANS fluorescence; inhibition, % at 6.95 µM; 2,100 tested, 1% active;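 active = inhibition above about 20% chosen separately for each screening run, limit read from the data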;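 note: 0% = DMSO wells and 100% = marimastat wells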
ADAM17 ctr – inhibits human ADAM17 in ADAM10 exosite counter-screen; 2,100 tested, 0.5% active; inhibition, % at 6.95 µM; ADAM17 QFRET peptide cleavage, EDANS fluorescence; shares compounds with ADAM10 inh;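 active = mean triplicate inhibition above the solvent-only control wells' mean plus 3 SD, cut at about 12% in these data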;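 note: 0% = DMSO wells and 100% = marimastat wells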
ADAM10 counter – inhibits human ADAM10 in ADAM17 exosite counter-screen | shares compounds with ADAM17 inh | recombinant ADAM10, EDANS/DABCYL FRET peptide cleavage, 3 h | inhibition, % at 6.95 µM | 2,900 tested, 47% active | AID 743256;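 active = mean inhibition over the triplicate runs exceeds the activity threshold set in the earlier primary screen, cut at about 20% in these data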;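 note: 0% = DMSO wells and 100% = marimastat wells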
ADAM17 confirm – human ADAM17 inhibition, confirmation; AID 743257; recombinant ADAM17, EDANS/DABCYL QFRET peptide cleavage; inhibition, % at 6.95 µM; shares compounds with ADAM17 inh; 2,900 tested, 65% active;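 active = mean inhibition across replicates above the hit cutoff set in the primary screen, cut at about 8.5% in these data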;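 note: 0% = DMSO wells and 100% = marimastat wells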
Starred values were filed as active, the others as inactive; x = not tested or not shown. Sampled rows, rich in hits. Any-hit rate of the full collection: about 3.1%.

SMILES | ADAM10 inh | V-ATPase pH | aDG glyco up | Hep lipid drop | MPTP block | ADAM17 inh | ADAM10 confirm | ADAM17 ctr | ADAM10 counter | ADAM17 confirm
N#Cc1ccccc1NCCCN1CCC(C(O)(c2ccccc2)c2ccccc2)CC1 | -26 | x | x | x | x | -4 | x | x | x | x
COC(=O)[C@@H]1N=C(c2ccc(OC)cc2)O[C@]12C(=O)N(Cc1cn(Cc3ccccc3)nn1)c1cccc(Cl)c12 | 16 | x | x | x | x | 5 | x | x | x | x
O=C(Nc1ccc(F)c(Cl)c1)c1cc(C2CCCN(S(=O)(=O)c3cccc4cccnc34)C2)on1 (stereo unspecified) | 25* | x | 0 | x | 1 | 12* | 4 | 2 | 25* | 13*
CN(C)S(=O)(=O)c1cccc(NC(=O)CSc2nc3ccccc3n2-c2ccccc2)c1 | 20* | 3 | 0 | -25 | 2 | 10* | 7 | 2 | 24* | 13*
CN(C)c1cccc2c1c(NC(=O)c1ccc(F)cc1)nn2C | 2 | -3 | 0 | x | 0 | 0 | x | x | x | x
COc1ccc(C=NNC(=O)c2ccncc2)cc1 | -3 | x | x | x | x | 7 | x | x | x | x
O=S(=O)(NC1c2cccc3cccc(c23)C1Sc1ncccn1)c1ccc(Cl)cc1 (stereo unspecified) | 25* | 1 | 0 | 24 | 2 | 9.7* | 7 | 4 | 28* | 14*
S=C(NCc1ccccc1Cl)Nc1ccccc1Cl | 4 | 1 | 1 | x | 0 | 3 | x | x | x | x
Cc1ccc(S(=O)(=O)Nc2ccc(SC(F)F)cc2)c(C)c1 | 27* | -1 | 0 | 2 | 7 | 11* | 3 | 2 | 23* | 11*
CC(C)(C(=O)N1CCC1(C)C(=O)Nc1ccccc1Br)c1ccccc1 (stereo unspecified) | 11 | x | 0 | x | 0 | 11* | x | x | -2 | 0
O/N=C/c1cc(Br)ccc1OCc1ccccc1F | 21* | -1 | 0 | x | 1 | 9.1* | 5 | 1 | 30* | 17*
Cc1cccc(NC(=S)NNc2ncc(C(F)(F)F)cc2Cl)c1 | 21* | 0 | 0 | 7 | 24 | 13* | 2 | 0 | 1 | 1
CCCCC[C@H](C)N1C[C@@H](COCc2ccccc2)Oc2cc(N3CC[C@H](O)C3)ccc2S1(=O)=O | 21* | x | 0 | x | 1 | 13* | 11 | 4 | 30* | 21*
Cc1ccc(C(=O)Oc2cccc(NC(=O)c3ccccc3)c2)cc1C | 25* | -2 | 0 | 5 | -1 | 13* | 9 | 2 | 24* | 14*
CC(C)(C)NC(=S)NNC(=O)[C@H]1C[C@@H]1c1ccccc1 | 6 | 3 | 0 | -6 | 3 | -1 | x | x | x | x
CCC(C(=O)Nc1cccc(S(=O)(=O)N(C)c2ccccc2)c1)c1ccccc1 (stereo unspecified) | 18 | -2 | 0 | x | 4 | 9.3* | x | x | 17 | 8.7*
